Assay results published in ChEMBL document CHEMBL2331542, “Synthesis and in vitro antibacterial activity of quinolone/naphthyridone derivatives containing 3-alkoxyimino-4-(methyl)aminopiperidine scaffolds” (2013).
Values after ≈ are worked out from the molar mass of the structure shown.

Columns and labels:
Format in all cases: functional
Staphylococcus aureus [1] = assay: Antibacterial activity against methicillin-sensitive Staphylococcus aureus isolate 12-6
Summary of the method: (§1)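 MIC determined in vitro by a standard technique and defined as the lowest compound concentration giving complete inhibition of bacterial growth. The Gram-positive and Gram-negative panels were tested alongside gemifloxacin, levofloxacin and ciprofloxacin reference drugs.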

Escherichia coli [2] = assay: Antibacterial activity against Escherichia coli ATCC 25922; summary of the method: as §1
Staphylococcus aureus [3] = assay: Antibacterial activity against methicillin-sensitive Staphylococcus aureus isolate 12-10; summary of the method: as §1
[4] = test system: Staphylococcus epidermidis; assay: Antibacterial activity against methicillin-resistant Staphylococcus epidermidis isolate 12-35
Summary of the method: (§2)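 MIC determined in vitro by standard techniques, defined as the lowest compound concentration giving complete inhibition of bacterial growth. Gemifloxacin, levofloxacin and ciprofloxacin were tested alongside as reference drugs.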

[5] = test system: Staphylococcus epidermidis; assay: Antibacterial activity against methicillin-sensitive Staphylococcus epidermidis isolate 12-1; summary of the method: as §1
Streptococcus pneumoniae [6] = assay: Antibacterial activity against Streptococcus pneumoniae isolate 12-2; summary of the method: as §1
Staphylococcus aureus [7] = assay: Antibacterial activity against Staphylococcus aureus […]; summary of the method: as §1
Staphylococcus aureus [8] = assay: Antibacterial activity against methicillin-resistant Staphylococcus aureus isolate 12-3; summary of the method: as §2
[9] = test system: Staphylococcus epidermidis; assay: Antibacterial activity against methicillin-sensitive Staphylococcus epidermidis isolate 12-3; summary of the method: as §1
Pseudomonas aeruginosa [10] = assay: Antibacterial activity against Pseudomonas aeruginosa isolate 12-2; summary of the method: as §1
Escherichia coli [11] = assay: Antibacterial activity against extended-spectrum beta-lactamase-producing Escherichia coli isolate 12-4; summary of the method: as §1
Staphylococcus aureus [12] = assay: Antibacterial activity against methicillin-sensitive Staphylococcus aureus isolate 12-7; summary of the method: as §1
[13] = test system: Staphylococcus epidermidis; assay: Antibacterial activity against methicillin-sensitive Staphylococcus epidermidis isolate 12-2; summary of the method: as §1
Pseudomonas aeruginosa [14] = assay: Antibacterial activity against Pseudomonas aeruginosa ATCC 27853; summary of the method: as §1
Escherichia coli [15] = assay: Antibacterial activity against extended-spectrum beta-lactamase-producing Escherichia coli isolate 12-1; summary of the method: as §1
Klebsiella pneumoniae [16] = assay: Antibacterial activity against Klebsiella pneumoniae isolate 12-1; summary of the method: as §1
Escherichia coli [17] = assay: Antibacterial activity against Escherichia coli isolate 12-5; summary of the method: as §1
Escherichia coli [18] = assay: Antibacterial activity against Escherichia coli isolate 12-4; summary of the method: as §1
Klebsiella pneumoniae [19] = assay: Antibacterial activity against Klebsiella pneumoniae isolate 12-4; summary of the method: as §1
Escherichia coli [20] = assay: Antibacterial activity against Escherichia coli isolate 12-1; summary of the method: as §1
Klebsiella pneumoniae [21] = assay: Antibacterial activity against extended-spectrum beta-lactamase-producing Klebsiella pneumoniae isolate 12-2; summary of the method: as §1
Klebsiella pneumoniae [22] = assay: Antibacterial activity against extended-spectrum beta-lactamase-producing Klebsiella pneumoniae isolate 12-4; summary of the method: as §1
Staphylococcus aureus [23] = assay: Antibacterial activity against methicillin-resistant Staphylococcus aureus isolate 12-13; summary of the method: as §2
Escherichia coli [24] = assay: Antibacterial activity against extended-spectrum beta-lactamase-producing Escherichia coli isolate 12-2; summary of the method: as §1
[25] = test system: Staphylococcus epidermidis; assay: Antibacterial activity against methicillin-resistant Staphylococcus epidermidis isolate 12-33; summary of the method: as §2
Pseudomonas aeruginosa [26] = assay: Antibacterial activity against Pseudomonas aeruginosa isolate 12-1; summary of the method: as §1
Staphylococcus aureus [27] = assay: Antibacterial activity against methicillin-resistant Staphylococcus aureus isolate 12-15; summary of the method: as §2
[28] = test system: Staphylococcus epidermidis; assay: Antibacterial activity against methicillin-resistant Staphylococcus epidermidis isolate 12-5; summary of the method: as §2
Klebsiella pneumoniae [29] = assay: Antibacterial activity against Klebsiella pneumoniae isolate 12-2; summary of the method: as §1
Streptococcus pneumoniae [30] = assay: Antibacterial activity against Streptococcus pneumoniae isolate 12-5; summary of the method: as §1
Klebsiella pneumoniae [31] = assay: Antibacterial activity against extended-spectrum beta-lactamase-producing Klebsiella pneumoniae isolate 12-1; summary of the method: as §1

CNC1CCN(c2c(F)cc3c(=O)c(C(=O)O)cn4c3c2OC[C@@H]4C)C/C1=N\OC (stereo partly drawn)
MIC (Staphylococcus aureus [1]): 0.25 µg/mL (≈ 0.597 µM)
MIC (Escherichia coli [2]): 0.25 µg/mL (≈ 0.597 µM)
MIC (Staphylococcus aureus [3]): 0.25 µg/mL (≈ 0.597 µM)
MIC [4]: 0.125 µg/mL (≈ 0.299 µM)
MIC [5]: 0.5 µg/mL (≈ 1.19 µM)
MIC (Streptococcus pneumoniae [6]): 1 µg/mL (≈ 2.39 µM)
MIC (Staphylococcus aureus [7]): 0.25 µg/mL (≈ 0.597 µM)
MIC (Staphylococcus aureus [8]): 1 µg/mL (≈ 2.39 µM)
MIC [9]: 0.5 µg/mL (≈ 1.19 µM)
MIC (Pseudomonas aeruginosa [10]): 8 µg/mL (≈ 19.1 µM)
MIC (Escherichia coli [11]): 16 µg/mL (≈ 38.2 µM)
MIC (Staphylococcus aureus [12]): 1 µg/mL (≈ 2.39 µM)
MIC [13]: 2 µg/mL (≈ 4.78 µM)
MIC (Pseudomonas aeruginosa [14]): 4 µg/mL (≈ 9.56 µM)
MIC (Escherichia coli [15]): 128 µg/mL (≈ 306 µM)
MIC (Klebsiella pneumoniae [16]): 1 µg/mL (≈ 2.39 µM)
MIC (Escherichia coli [17]): 128 µg/mL (≈ 306 µM)
MIC (Escherichia coli [18]): 128 µg/mL (≈ 306 µM)
MIC (Klebsiella pneumoniae [19]): 0.5 µg/mL (≈ 1.19 µM)
MIC (Escherichia coli [20]): 8 µg/mL (≈ 19.1 µM)
MIC (Klebsiella pneumoniae [21]): 16 µg/mL (≈ 38.2 µM)
MIC (Klebsiella pneumoniae [22]): 0.5 µg/mL (≈ 1.19 µM)
MIC (Staphylococcus aureus [23]): 1 µg/mL (≈ 2.39 µM)
MIC (Escherichia coli [24]): > 128 µg/mL
MIC [25]: < 0.008 µg/mL
MIC (Pseudomonas aeruginosa [26]): 8 µg/mL (≈ 19.1 µM)
MIC (Staphylococcus aureus [27]): 1 µg/mL (≈ 2.39 µM)
MIC [28]: 0.125 µg/mL (≈ 0.299 µM)
MIC (Klebsiella pneumoniae [29]): 1 µg/mL (≈ 2.39 µM)
MIC (Streptococcus pneumoniae [30]): 1 µg/mL (≈ 2.39 µM)
MIC (Klebsiella pneumoniae [31]): 16 µg/mL (≈ 38.2 µM)

CCO/N=C1\CN(c2c(F)cc3c(=O)c(C(=O)O)cn(C4CC4)c3c2F)CCC1NC (stereo not drawn)
MIC (Staphylococcus aureus [1]): 0.5 µg/mL (≈ 1.15 µM)
MIC (Escherichia coli [2]): 16 µg/mL (≈ 36.8 µM)
MIC (Staphylococcus aureus [3]): 0.125 µg/mL (≈ 0.288 µM)
MIC [4]: 1 µg/mL (≈ 2.3 µM)
MIC [5]: 0.5 µg/mL (≈ 1.15 µM)
MIC (Streptococcus pneumoniae [6]): 0.5 µg/mL (≈ 1.15 µM)
MIC (Staphylococcus aureus [7]): 0.5 µg/mL (≈ 1.15 µM)
MIC (Staphylococcus aureus [8]): 0.5 µg/mL (≈ 1.15 µM)
MIC [9]: 0.5 µg/mL (≈ 1.15 µM)
MIC (Pseudomonas aeruginosa [10]): 16 µg/mL (≈ 36.8 µM)
MIC (Escherichia coli [11]): 16 µg/mL (≈ 36.8 µM)
MIC (Staphylococcus aureus [12]): 128 µg/mL (≈ 295 µM)
MIC [13]: 1 µg/mL (≈ 2.3 µM)
MIC (Pseudomonas aeruginosa [14]): 16 µg/mL (≈ 36.8 µM)
MIC (Escherichia coli [15]): > 128 µg/mL
MIC (Klebsiella pneumoniae [16]): 2 µg/mL (≈ 4.6 µM)
MIC (Escherichia coli [17]): > 128 µg/mL
MIC (Escherichia coli [18]): > 128 µg/mL
MIC (Klebsiella pneumoniae [19]): 1 µg/mL (≈ 2.3 µM)
MIC (Escherichia coli [20]): 8 µg/mL (≈ 18.4 µM)
MIC (Klebsiella pneumoniae [21]): 16 µg/mL (≈ 36.8 µM)
MIC (Klebsiella pneumoniae [22]): > 128 µg/mL
MIC (Staphylococcus aureus [23]): 0.5 µg/mL (≈ 1.15 µM)
MIC (Escherichia coli [24]): > 128 µg/mL
MIC [25]: 1 µg/mL (≈ 2.3 µM)
MIC (Pseudomonas aeruginosa [26]): 16 µg/mL (≈ 36.8 µM)
MIC (Staphylococcus aureus [27]): 0.5 µg/mL (≈ 1.15 µM)
MIC [28]: 1 µg/mL (≈ 2.3 µM)
MIC (Klebsiella pneumoniae [29]): 1 µg/mL (≈ 2.3 µM)
MIC (Streptococcus pneumoniae [30]): 1 µg/mL (≈ 2.3 µM)
MIC (Klebsiella pneumoniae [31]): 16 µg/mL (≈ 36.8 µM)

CO/N=C1\CN(c2c(F)cc3c(=O)c(C(=O)O)cn(C4CC4)c3c2OC)CCC1N (stereo not drawn)
MIC (Staphylococcus aureus [1]): 0.25 µg/mL (≈ 0.597 µM)
MIC (Escherichia coli [2]): 4 µg/mL (≈ 9.56 µM)
MIC (Staphylococcus aureus [3]): 0.125 µg/mL (≈ 0.299 µM)
MIC [4]: 0.25 µg/mL (≈ 0.597 µM)
MIC [5]: 0.25 µg/mL (≈ 0.597 µM)
MIC (Streptococcus pneumoniae [6]): 0.25 µg/mL (≈ 0.597 µM)
MIC (Staphylococcus aureus [7]): 0.06 µg/mL (≈ 0.143 µM)
MIC (Staphylococcus aureus [8]): 0.25 µg/mL (≈ 0.597 µM)
MIC [9]: 0.25 µg/mL (≈ 0.597 µM)
MIC (Pseudomonas aeruginosa [10]): 16 µg/mL (≈ 38.2 µM)
MIC (Escherichia coli [11]): 16 µg/mL (≈ 38.2 µM)
MIC (Staphylococcus aureus [12]): 8 µg/mL (≈ 19.1 µM)
MIC [13]: 0.5 µg/mL (≈ 1.19 µM)
MIC (Pseudomonas aeruginosa [14]): 4 µg/mL (≈ 9.56 µM)
MIC (Escherichia coli [15]): 64 µg/mL (≈ 153 µM)
MIC (Klebsiella pneumoniae [16]): 2 µg/mL (≈ 4.78 µM)
MIC (Escherichia coli [17]): 64 µg/mL (≈ 153 µM)
MIC (Escherichia coli [18]): 128 µg/mL (≈ 306 µM)
MIC (Klebsiella pneumoniae [19]): 0.5 µg/mL (≈ 1.19 µM)
MIC (Escherichia coli [20]): 2 µg/mL (≈ 4.78 µM)
MIC (Klebsiella pneumoniae [21]): 16 µg/mL (≈ 38.2 µM)
MIC (Klebsiella pneumoniae [22]): 64 µg/mL (≈ 153 µM)
MIC (Staphylococcus aureus [23]): 0.25 µg/mL (≈ 0.597 µM)
MIC (Escherichia coli [24]): 64 µg/mL (≈ 153 µM)
MIC [25]: 2 µg/mL (≈ 4.78 µM)
MIC (Pseudomonas aeruginosa [26]): 16 µg/mL (≈ 38.2 µM)
MIC (Staphylococcus aureus [27]): 0.25 µg/mL (≈ 0.597 µM)
MIC [28]: 0.25 µg/mL (≈ 0.597 µM)
MIC (Klebsiella pneumoniae [29]): 2 µg/mL (≈ 4.78 µM)
MIC (Streptococcus pneumoniae [30]): 2 µg/mL (≈ 4.78 µM)
MIC (Klebsiella pneumoniae [31]): 8 µg/mL (≈ 19.1 µM)
